The subject of data set [1] is Nucleic Acid. Description: Ratio of drug level in brain to plasma in ICR mouse at 10 mg/kg, po after 4 hrs by HPLC/MS/MS analysis. It counts as ADME, organism-based. Also noted: dose 10 mg/kg, route oral.
Data set [2] has as its system Rattus norvegicus. Description: Antiinflammatory activity in Wistar albino rat assessed as inhibition of carrageenan-induced paw edema at 33.6 mg/kg, ig administered 1 hr before carrageenan challenge measured after 4 hrs post carrageenan challenge by plethysmometer. It counts as functional. As to conditions: po, route intragastric. Summed up:
(§1)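 Male Wistar rats (140–160 g), three groups of eight; drug as 0.5% CMC suspension i.g., controls given CMC only. 1 h later, 0.1 ml of 0.1% carrageenan in 0.9% NaCl injected sub-plantar into right hind paw. Paw volume read by plethysmometer hourly to 6 h and at 24 h; inhibition % = (Vc − Vt)/Vc × 100 from mean volume increases; mean ± SEM.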
Background: Carrageenan injected into the paw causes an acute inflammation.

Data set [3] is described as follows: Plasma concentration in ICR mouse at 5 mg/kg, iv after 6 hrs by HPLC/MS/MS analysis. Details: dose 5 mg/kg, route intravenous. It counts as ADME, organism-based.
For data set [4], the target named is T1, Prostaglandin G/H synthase 1 (Homo sapiens, UniProt P23219). Description: Ratio of ibuprofen IC50 to compound IC50 for human COX1 in HEL 92.1.7 cells.
T1 sequence (P23219 whole entry): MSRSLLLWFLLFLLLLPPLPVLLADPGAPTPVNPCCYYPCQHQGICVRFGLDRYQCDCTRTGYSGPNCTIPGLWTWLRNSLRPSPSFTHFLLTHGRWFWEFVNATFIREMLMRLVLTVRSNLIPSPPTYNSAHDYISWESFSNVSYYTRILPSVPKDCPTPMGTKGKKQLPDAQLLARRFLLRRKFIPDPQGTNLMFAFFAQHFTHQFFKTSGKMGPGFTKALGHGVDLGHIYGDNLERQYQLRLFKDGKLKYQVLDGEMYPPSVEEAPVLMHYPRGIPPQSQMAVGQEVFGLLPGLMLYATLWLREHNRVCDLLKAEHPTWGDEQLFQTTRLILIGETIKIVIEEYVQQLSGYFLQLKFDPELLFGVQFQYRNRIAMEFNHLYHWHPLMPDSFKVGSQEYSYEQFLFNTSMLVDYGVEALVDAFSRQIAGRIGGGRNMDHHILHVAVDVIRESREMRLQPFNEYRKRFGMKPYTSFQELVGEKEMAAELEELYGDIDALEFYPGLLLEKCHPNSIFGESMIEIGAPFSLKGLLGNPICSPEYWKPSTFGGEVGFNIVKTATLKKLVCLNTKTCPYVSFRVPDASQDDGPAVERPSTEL
The subject of data set [5] is Nucleic Acid. As to the kind of experiment: Ratio of drug level in brain to plasma in ICR mouse at 10 mg/kg, po after 2 hrs by HPLC/MS/MS analysis. It counts as ADME, organism-based. Details: dose 10 mg/kg, route oral.
Data set [6] addresses T2, Prostaglandin G/H synthase 1 (Ovis aries, UniProt P05979).
T2 sequence (P05979 whole entry): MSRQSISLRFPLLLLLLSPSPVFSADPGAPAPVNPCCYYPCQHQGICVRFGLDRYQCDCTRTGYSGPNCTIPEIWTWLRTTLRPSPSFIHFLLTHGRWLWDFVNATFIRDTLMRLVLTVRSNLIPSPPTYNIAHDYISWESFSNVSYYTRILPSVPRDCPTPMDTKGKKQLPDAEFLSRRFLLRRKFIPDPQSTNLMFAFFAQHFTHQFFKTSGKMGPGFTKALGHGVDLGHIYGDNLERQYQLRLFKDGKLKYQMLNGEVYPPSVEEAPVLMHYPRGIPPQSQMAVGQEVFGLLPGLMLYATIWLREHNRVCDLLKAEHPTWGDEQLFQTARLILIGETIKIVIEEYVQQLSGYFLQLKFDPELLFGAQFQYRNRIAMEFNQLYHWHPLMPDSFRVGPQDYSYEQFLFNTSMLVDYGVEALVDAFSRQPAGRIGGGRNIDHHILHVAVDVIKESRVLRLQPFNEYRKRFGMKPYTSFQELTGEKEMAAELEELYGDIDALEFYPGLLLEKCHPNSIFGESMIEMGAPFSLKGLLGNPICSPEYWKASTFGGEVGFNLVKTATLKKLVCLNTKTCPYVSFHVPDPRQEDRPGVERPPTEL
As to the kind of experiment: Inhibition of ovine COX1 by EIA.

Data set [7] has as its system Rattus norvegicus. As to the kind of experiment: Gastrointestinal toxicity in Wistar rat assessed as ulcerogenic effect at 108.8 mg/kg, po measured after 17 hrs post treatment (Rvb =0.50 +/- 0.41). It is filed as organism-based. Also noted: dose 108.8 mg/kg, route oral. As to conditions: in vivo. Summed up: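 Wistar rats, 150–200 g, eight per group, fasted at least 8 h with water ad libitum. Drug is given orally as a 0.5% CMC suspension at 10 ml/kg; controls get 0.5% CMC. Food is returned after 30 min. At 17 h rats are killed with CO₂ and stomachs removed. Damage score is the summed lesion lengths in mm per rat; mean ± SEM.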

The test system of data set [8] is Nucleic Acid. Description: Ratio of drug level in brain to plasma in ICR mouse at 5 mg/kg, iv after 1 hr by HPLC/MS/MS analysis. It counts as ADME, organism-based. Also noted: dose 5 mg/kg, route intravenous.
Another data set deals with Mus musculus. As to the kind of experiment: Analgesic activity in Swiss albino mouse assessed as inhibition of acetic acid-induced writhing at 33.6 mg/kg, ig administered 1 hr before acetic acid challenge measured 10 mins post acetic acid challenge. It is filed as functional. The following applies: po, route intragastric. Summed up: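 Male Swiss albino mice (22–24 g), three groups, n = 8; drug suspended in 0.5% CMC given i.g. (0.3 ml/10 g) 1 h before i.p.-unspecified injection of 1% (v/v) acetic acid at 0.1 ml/10 g. Writhes counted for 10 min starting 10 min after acetic acid; activity as percent decrease in writhing versus vehicle control; mean ± SEM, ANOVA then t-test.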
On the technique in general: Writhing tests count abdominal constrictions after an irritant is injected.

For data set [9], the target named is T3, Prostaglandin G/H synthase 2 (Homo sapiens, UniProt P35354).
T3 sequence (P35354 whole entry): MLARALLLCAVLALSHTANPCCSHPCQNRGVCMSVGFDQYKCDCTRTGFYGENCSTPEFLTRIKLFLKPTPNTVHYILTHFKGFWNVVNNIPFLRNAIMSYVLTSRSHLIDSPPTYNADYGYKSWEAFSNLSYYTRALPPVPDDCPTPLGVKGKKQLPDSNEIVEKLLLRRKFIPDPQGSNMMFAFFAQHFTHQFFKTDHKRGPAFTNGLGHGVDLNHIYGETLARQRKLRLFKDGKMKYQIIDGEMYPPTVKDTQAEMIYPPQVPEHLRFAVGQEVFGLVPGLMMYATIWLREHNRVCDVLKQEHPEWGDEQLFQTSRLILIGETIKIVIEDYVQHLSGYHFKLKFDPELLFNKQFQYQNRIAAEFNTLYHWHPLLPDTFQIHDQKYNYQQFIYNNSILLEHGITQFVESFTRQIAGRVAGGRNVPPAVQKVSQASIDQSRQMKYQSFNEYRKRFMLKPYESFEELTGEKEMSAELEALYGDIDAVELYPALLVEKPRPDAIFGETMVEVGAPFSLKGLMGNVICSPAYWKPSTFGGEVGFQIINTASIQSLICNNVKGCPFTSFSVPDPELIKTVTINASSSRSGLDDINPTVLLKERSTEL
Description: Inhibition of COX2 in LPS-stimulated and PMA-treated human U937 cells assessed as PGE2 production after 15 mins by ELISA. It counts as cell-based, U-937. (In general: ELISA stands for enzyme-linked immunosorbent assay.)

Data set [10] addresses T1, Prostaglandin G/H synthase 1. Description: Inhibition of COX1 in human HEL 92.1.7 cells assessed as thromboxane B2 production incubated for 30 mins before arachidonic acid addition measured after 15 mins by ELISA. It is filed as cell-based. Summed up: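 HEL92.1.7 cells at 10⁸/ml in fresh medium, incubated with drug (10⁻⁶–10 μM range) for 30 min at 37 °C. TXB₂ is measured in cell-free supernatant by ELISA and expressed as a ratio to vehicle-only cultures; mean ± SD; IC50 from the concentration–response curve.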

A short description of data set [11]: Mean residence time (0 to infinity) in ICR mouse at 5 mg/kg, iv. It is filed as ADME, organism-based. Details: dose 5 mg/kg, route intravenous. The following applies: in vivo. An outline of the steps: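 ICR mice given drug intravenously at 5 mg/kg or orally at 10 mg/kg. Parameters are taken from the plasma concentration–time profile: AUC(0–t), AUC(0–∞), MRT, Cmax and bioavailability.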

Data set [12] can be described thus: Drug level in ICR mouse brain at 10 mg/kg, po after 6 hrs by HPLC/MS/MS analysis. It counts as ADME, organism-based. Details: dose 10 mg/kg, route oral. The following applies: read-out: Drug uptake.
In data set [13] the test system is Rattus norvegicus. Description: Antiinflammatory activity in Wistar albino rat assessed as inhibition of carrageenan-induced paw edema at 30 mg/kg, ig administered 1 hr before carrageenan challenge measured after 4 hrs post carrageenan challenge by plethysmometer. It is filed as functional. As to conditions: po, route intragastric. An outline of the steps:
as §1

Data set [14] relates to Nucleic Acid. As to the kind of experiment: Ratio of drug level in brain to plasma in ICR mouse at 10 mg/kg, po after 6 hrs by HPLC/MS/MS analysis. It counts as ADME, organism-based. Details: dose 10 mg/kg, route oral.

For orientation: inhibition in vivo means the change of the read-out against control, counted positive when it falls. In general, IC50 refers to the midpoint of a concentration-inhibition curve. In general, MRT inf refers to a mean duration of stay, worked out from the concentration-time curve. In the case of `CC(C)Cc1ccc([C@H](CF)C(=O)O)cc1`, the BPR is 0.032 mL/g in the data set on Nucleic Acid [1], 0.03 mL/g with Nucleic Acid [5] and 0.041 mL/g in the data set with Nucleic Acid [8]. Also, the inhibition in vivo at 33.6 mg/kg in the data set with Rattus norvegicus [2] was 41.3%; in the data set on Mus musculus it was 50%. This compound registered a concentration at 6 h in [3] of 130 ng/mL. The Ratio IC50 in [4] came to 80. In addition, the IC50 was determined as 500 nM in data set [6], 530 nM in [9] and 1.23 nM in [10]. Besides, the Activity entry in the data set with Rattus norvegicus [7] is “Toxic”. Moreover, the inhibition entry in [10] was “Dose-dependent effect”. This compound registered a mean residence time (MRT inf) in [11] of 0.83 h.
Take `CC(C)Cc1ccc([C@H](C)C(=O)O)cc1` [DEXIBUPROFEN]: the values for the concentration at 6 h in data set [12] and in data set [3] were 43.1 ng/g and 334 ng/mL, respectively. Besides, in the data set with Rattus norvegicus [13], the inhibition in vivo at 30 mg/kg turned out to be 29.5%. For the same compound, the BPR in the data set with Nucleic Acid [14] is 0.036 mL/g. The MRT inf in [11] is 1.28 h.

For the origin of these results see ChEMBL document CHEMBL1944509, “Methyl-monofluorination of ibuprofen selectively increases its inhibitory activity toward cyclooxygenase-1 leading to enhanced analgesic activity and reduced gastric damage in vivo” (Bioorg Med Chem Lett, 2011).
